Results as given in ChEMBL document CHEMBL4834416, “The Discovery of Novel ACA Derivatives as Specific TRPM2 Inhibitors that Reduce Ischemic Injury Both In Vitro and In Vivo” (J Med Chem, 2021).
pIC50: −log10 of the molar value. Activity calls are given as the source filed them. The calls are words filed in the database; no cut-off is given here.

Assays:
[1] = tested on: Mus musculus; experiment: Neuroprotective activity in mouse model of transient middle cerebral artery occlusion-induced cerebral ischemia-reperfusion injury assessed as reduction neurological score at 1 mg/kg, iv treated for 3 hrs after onset of reperfusion by TTC staining based assay relative to control; type: functional, organism-based
[2] = tested on: SH-SY5Y; experiment: Neuroprotective activity against oxygen glucose deprivation/reperfusion-induced cell death in human SH-SY5Y cells assessed as cell viability at 0.3 uM […] for 12 hrs by CCK8 assay relative to control; type: functional; settings: read-out: Activity
[3] = MRT in C57BL/6 mouse plasma at 1 mg/kg, iv by LC-MS/MS analysis; type: ADME, organism-based
[4] = target: Transient receptor potential cation channel subfamily M member 8 (Homo sapiens, UniProt Q7Z2W7); experiment: Inhibition of human TRPM8 expressed in HEK293T cells assessed as blocked of menthol-activated current at 10 uM by whole cell patch clamp electrophysiology relative to control; type: cell-based
Sequence of Transient receptor potential cation channel subfamily M member 8 (Q7Z2W7 whole entry, looked up, the tested form may be a part): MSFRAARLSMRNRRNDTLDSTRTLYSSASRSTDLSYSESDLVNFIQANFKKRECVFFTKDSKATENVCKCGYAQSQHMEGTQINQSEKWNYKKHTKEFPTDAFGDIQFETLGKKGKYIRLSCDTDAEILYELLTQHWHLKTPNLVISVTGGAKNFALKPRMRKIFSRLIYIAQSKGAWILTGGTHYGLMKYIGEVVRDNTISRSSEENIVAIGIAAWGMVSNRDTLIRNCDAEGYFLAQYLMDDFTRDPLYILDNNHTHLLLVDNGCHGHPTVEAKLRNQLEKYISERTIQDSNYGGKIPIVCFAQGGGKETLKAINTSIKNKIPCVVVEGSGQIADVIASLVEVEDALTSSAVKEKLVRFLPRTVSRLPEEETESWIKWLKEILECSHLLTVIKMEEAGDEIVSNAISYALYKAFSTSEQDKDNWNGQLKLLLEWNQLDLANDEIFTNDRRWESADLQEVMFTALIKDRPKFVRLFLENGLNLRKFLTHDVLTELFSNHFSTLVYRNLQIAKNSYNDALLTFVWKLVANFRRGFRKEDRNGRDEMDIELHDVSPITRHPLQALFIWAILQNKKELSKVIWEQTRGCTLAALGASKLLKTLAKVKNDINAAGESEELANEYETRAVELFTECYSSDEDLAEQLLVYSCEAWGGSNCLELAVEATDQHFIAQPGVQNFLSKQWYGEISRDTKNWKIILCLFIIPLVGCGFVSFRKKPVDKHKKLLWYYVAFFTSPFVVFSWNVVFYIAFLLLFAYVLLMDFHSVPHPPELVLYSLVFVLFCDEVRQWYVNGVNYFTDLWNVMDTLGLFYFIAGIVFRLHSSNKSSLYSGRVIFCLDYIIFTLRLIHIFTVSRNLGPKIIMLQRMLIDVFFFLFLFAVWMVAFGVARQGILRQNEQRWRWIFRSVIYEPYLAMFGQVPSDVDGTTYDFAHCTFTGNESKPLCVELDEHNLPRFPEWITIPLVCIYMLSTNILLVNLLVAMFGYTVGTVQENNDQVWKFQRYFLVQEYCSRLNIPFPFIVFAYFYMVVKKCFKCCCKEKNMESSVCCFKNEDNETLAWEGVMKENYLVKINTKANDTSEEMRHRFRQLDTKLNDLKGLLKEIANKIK
How it was run: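 Whole-cell patch clamp was run at room temperature on HEK293T cells transiently cotransfected with human TRPM8 plus GFP, 24–48 h before recording. ECS was 145 NaCl, 5.6 KCl, 2 MgCl₂, 1.2 CaCl₂, 10 HEPES, pH 7.2. Current was activated with 1 mM menthol, and compound was perfused at least 60 s after it stabilized. Inhibition was calculated relative to stable agonist current minus residual current; n = 3–6.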

[5] = Cmax in C57BL/6 mouse plasma at 1 mg/kg, iv by LC-MS/MS analysis; type: ADME, organism-based; design: route intravenous, dose 1 mg/kg
[6] = tested on: Mus musculus; experiment: Neuroprotective activity in mouse model of transient middle cerebral artery occlusion-induced cerebral ischemia-reperfusion injury assessed as reduction neurological score at 0.3 mg/kg, iv treated for 3 hrs after onset of reperfusion by TTC staining based assay relative to control; type: functional, organism-based
[7] = Tmax in C57BL/6 mouse plasma at 10 mg/kg, IG by LC-MS/MS analysis; type: ADME, organism-based; settings: po
[8] = AUC (0 to infinitive) in C57BL/6 mouse plasma at 0.3 mg/kg, iv by LC-MS/MS analysis; type: ADME, organism-based; design: time infinity, route intravenous, dose 0.3 mg/kg
[9] = Clearance in C57BL/6 mouse plasma at 10 mg/kg, IG by LC-MS/MS analysis; type: ADME, organism-based; settings: po
[10] = tested on: Mus musculus; experiment: Neuroprotective activity in mouse model of transient middle cerebral artery occlusion-induced cerebral ischemia-reperfusion injury assessed as reduction in infarct volume at 0.3 mg/kg, iv treated for 3 hrs after onset of reperfusion by TTC staining based assay (reference value: 52 +/- 1.7%); type: functional; design: scale not given: the % may be the effect or the level left
[11] = Half life in C57BL/6 mouse plasma at 3 mg/kg, iv by LC-MS/MS analysis; type: ADME, organism-based
[12] = Clearance in C57BL/6 mouse plasma at 0.3 mg/kg, iv by LC-MS/MS analysis; type: ADME, organism-based
[13] = tested on: Mus musculus; experiment: Neuroprotective activity in mouse model of transient middle cerebral artery occlusion-induced cerebral ischemia-reperfusion injury assessed as reduction neurological score at 3 mg/kg, iv treated for 3 hrs after onset of reperfusion by TTC staining based assay (reference value: 2.4 +/- 0.5); type: functional
[14] = AUC (0 to t) in C57BL/6 mouse plasma at 0.3 mg/kg, iv by LC-MS/MS analysis; type: ADME, organism-based; design: dose 0.3 mg/kg
[15] = Tmax in C57BL/6 mouse plasma at 0.3 mg/kg, iv by LC-MS/MS analysis; type: ADME, organism-based
[16] = Half life in C57BL/6 mouse plasma at 0.3 mg/kg, iv by LC-MS/MS analysis; type: ADME, organism-based
[17] = AUC (0 to t) in C57BL/6 mouse plasma at 1 mg/kg, iv by LC-MS/MS analysis; type: ADME, organism-based; design: dose 1 mg/kg
[18] = target: Phospholipase A2 (Homo sapiens, UniProt P04054); experiment: Inhibition of PLA2 (unknown origin) using soybean phosphatidylcholine as substrate at 3 uM preincubated for 30 mins followed incubated for 60 mins after substrate addition by microplate reader relative to control
Sequence of Phospholipase A2 (P04054 23-148 limits assumed): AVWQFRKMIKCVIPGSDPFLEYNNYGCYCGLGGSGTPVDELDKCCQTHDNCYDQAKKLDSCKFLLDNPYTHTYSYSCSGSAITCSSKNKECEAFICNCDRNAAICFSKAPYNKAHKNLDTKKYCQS
How it was run: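 PLA2 (4 μg/L in PBS) was preincubated 30 min at 37 °C with inhibitor in 125 mM Tris. Substrate was then added for 60 min: soybean phosphatidylcholine with Tris, CaCl₂, sodium deoxycholate and 0.5% Triton X-100. Liberated free fatty acids were quantified colorimetrically at OD550. Results are % inhibition versus enzyme without inhibitor, n = 3.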

[19] = AUC (0 to infinitive) in C57BL/6 mouse plasma at 10 mg/kg, IG by LC-MS/MS analysis; type: ADME, organism-based; design: route […], time infinity, dose 10 mg/kg; settings: po
[20] = Cmax in C57BL/6 mouse plasma at 100 mg/kg, IG by LC-MS/MS analysis; type: ADME, organism-based; design: route […], dose 100 mg/kg; settings: po
[21] = Half life in C57BL/6 mouse plasma at 100 mg/kg, IG by LC-MS/MS analysis; type: ADME, organism-based; settings: po
[22] = target: Transient receptor potential cation channel subfamily M member 2 (Homo sapiens, UniProt O94759); experiment: Inhibition of human TRPM2 expressed in HEK293T cells assessed as blocked of ADPR-activated current by whole cell patch clamp electrophysiology; type: cell-based
Sequence of Transient receptor potential cation channel subfamily M member 2 (O94759 whole entry): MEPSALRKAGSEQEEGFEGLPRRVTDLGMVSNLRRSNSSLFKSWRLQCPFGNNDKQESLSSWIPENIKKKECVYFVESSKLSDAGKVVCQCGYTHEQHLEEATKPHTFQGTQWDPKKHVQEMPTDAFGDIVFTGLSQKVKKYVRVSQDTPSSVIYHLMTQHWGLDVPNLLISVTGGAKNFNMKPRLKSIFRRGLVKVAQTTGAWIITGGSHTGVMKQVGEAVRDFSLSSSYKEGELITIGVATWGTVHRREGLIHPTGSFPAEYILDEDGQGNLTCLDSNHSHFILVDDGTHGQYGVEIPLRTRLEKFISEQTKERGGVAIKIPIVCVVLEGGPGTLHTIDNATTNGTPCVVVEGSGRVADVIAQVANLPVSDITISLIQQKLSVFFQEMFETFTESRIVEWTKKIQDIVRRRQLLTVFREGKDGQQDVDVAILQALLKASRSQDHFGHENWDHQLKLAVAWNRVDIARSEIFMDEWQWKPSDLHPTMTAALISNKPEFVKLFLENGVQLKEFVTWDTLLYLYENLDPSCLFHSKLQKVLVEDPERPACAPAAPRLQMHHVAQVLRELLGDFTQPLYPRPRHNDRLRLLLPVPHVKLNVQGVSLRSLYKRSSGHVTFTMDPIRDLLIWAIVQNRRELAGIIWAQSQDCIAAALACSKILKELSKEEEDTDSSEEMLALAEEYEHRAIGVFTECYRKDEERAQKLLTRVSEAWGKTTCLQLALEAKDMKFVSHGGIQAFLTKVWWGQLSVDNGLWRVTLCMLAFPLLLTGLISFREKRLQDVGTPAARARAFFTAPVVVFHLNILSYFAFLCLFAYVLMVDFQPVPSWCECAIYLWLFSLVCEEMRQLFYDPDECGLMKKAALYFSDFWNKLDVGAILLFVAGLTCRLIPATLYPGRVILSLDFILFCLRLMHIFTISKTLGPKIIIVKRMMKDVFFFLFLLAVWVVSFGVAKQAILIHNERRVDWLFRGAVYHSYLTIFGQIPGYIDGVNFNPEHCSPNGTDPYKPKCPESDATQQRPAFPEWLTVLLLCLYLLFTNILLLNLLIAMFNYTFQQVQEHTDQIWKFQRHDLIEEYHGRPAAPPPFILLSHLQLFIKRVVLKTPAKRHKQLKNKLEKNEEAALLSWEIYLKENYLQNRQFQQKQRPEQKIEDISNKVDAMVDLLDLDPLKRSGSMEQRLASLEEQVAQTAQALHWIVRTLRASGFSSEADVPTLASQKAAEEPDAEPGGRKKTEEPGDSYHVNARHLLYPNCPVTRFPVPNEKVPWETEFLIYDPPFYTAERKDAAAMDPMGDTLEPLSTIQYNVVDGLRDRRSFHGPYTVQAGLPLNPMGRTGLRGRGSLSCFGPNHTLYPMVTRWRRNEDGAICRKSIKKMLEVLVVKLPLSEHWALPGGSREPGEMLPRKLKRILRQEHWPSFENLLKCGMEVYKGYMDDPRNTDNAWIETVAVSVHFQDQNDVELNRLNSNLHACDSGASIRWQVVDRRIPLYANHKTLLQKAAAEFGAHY

[23] = Oral bioavailability in C57BL/6 mouse plasma at 1 mg/kg, IG by LC-MS/MS analysis; type: ADME, organism-based
[24] = tested on: SH-SY5Y; experiment: Cytotoxicity against human SH-SY5Y cells assessed as toxicity at 30 uM incubated for 24 hrs by CCK-8 assay; type: cell-based
How it was run: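 SH-SY5Y cells were seeded at 2 × 10⁴ per well and grown 12 h at 37 °C. They were then treated with compound (1–30 μM) under normoxic, normal-glucose conditions for 24 h. CCK-8 (10%) was added for 2 h at 37 °C and OD450 read. Viability was taken relative to untreated control after blank subtraction, with three replicate wells.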

[25] = Half life in C57BL/6 mouse plasma at 10 mg/kg, IG by LC-MS/MS analysis; type: ADME, organism-based; settings: po
[26] = AUC (0 to infinitive) in C57BL/6 mouse plasma at 100 mg/kg, IG by LC-MS/MS analysis; type: ADME, organism-based; design: route […], time infinity, dose 100 mg/kg; settings: po
[27] = Toxicity in C57BL/6 mouse assessed as adverse effect at 100 mg/kg, IG; type: organism-based; settings: in vivo, po
[28] = tested on: Mus musculus; experiment: Neuroprotective activity in mouse model of transient middle cerebral artery occlusion-induced cerebral ischemia-reperfusion injury assessed as reduction in infarct volume at 3 mg/kg, iv treated for 3 hrs after onset of reperfusion by TTC staining based assay (reference value: 57.6 +/- 4.9%); type: functional; design: scale not given: the % may be the effect or the level left
[29] = tested on: SH-SY5Y; experiment: Neuroprotective activity against oxygen glucose deprivation/reperfusion-induced cell death in human SH-SY5Y cells assessed as cell viability at 1 to 30 uM […] by CCK8 assay relative to control; type: functional; settings: dose 1-30 µM
[30] = Cmax in C57BL/6 mouse plasma at 10 mg/kg, IG by LC-MS/MS analysis; type: ADME, organism-based; design: route […], dose 10 mg/kg; settings: po
[31] = AUC (0 to infinitive) in C57BL/6 mouse plasma at 1 mg/kg, iv by LC-MS/MS analysis; type: ADME, organism-based; design: time infinity, route intravenous, dose 1 mg/kg
[32] = Cmax in C57BL/6 mouse plasma at 0.3 mg/kg, iv by LC-MS/MS analysis; type: ADME, organism-based; design: route intravenous, dose 0.3 mg/kg
[33] = MRT in C57BL/6 mouse plasma at 0.3 mg/kg, iv by LC-MS/MS analysis; type: ADME, organism-based
[34] = Oral bioavailability in C57BL/6 mouse plasma at 0.3 mg/kg, IG by LC-MS/MS analysis; type: ADME, organism-based

**Q.** Which Activity [1] does the source give for `O=C(/C=C/c1ccc(-c2cccc(C(F)(F)F)c2)cc1)Nc1ccccc1C(=O)O` here?
**A.** The Activity was “inactive”.

**Q.** And the viability at 0.3 µM [2]?
**A.** The viability at 0.3 µM was 68.7%.

**Q.** And the MRT [3]?
**A.** The MRT was 1.7 h.

**Q.** What about the inhibition [4] of the same compound?
**A.** The inhibition was 22.6%.

**Q.** And the Cmax [5]?
**A.** The Cmax was 13000 ng/mL.

**Q.** And the Activity [6]?
**A.** The Activity was “inactive”.

**Q.** And the Tmax [7]?
**A.** Its Tmax is 0.5 h.

**Q.** What about the AUC(0-inf) [8] of the same compound?
**A.** Its AUC(0-inf) is 5.45 µg·h/mL.

**Q.** What about the CL/F [9] of the same compound?
**A.** The CL/F was 1.04 mL/min/kg.

**Q.** And the Activity [10]?
**A.** The Activity was 39.8%.

**Q.** What about the half-life [11] of the same compound?
**A.** The half-life was 1.34 h.

**Q.** And the clearance [12]?
**A.** The clearance was 0.917 mL/min/kg.

**Q.** And the Activity [13]?
**A.** Its Activity is 1.8.

**Q.** What about the AUC(0-t) [14] of the same compound?
**A.** The AUC(0-t) was 5.2 µg·h/mL.

**Q.** What about the Tmax [15] of the same compound?
**A.** Its Tmax is 4.8 min.

**Q.** And the half-life [16]?
**A.** Its half-life is 0.93 h.

**Q.** And the AUC(0-t) [17]?
**A.** Its AUC(0-t) is 18.5 µg·h/mL.

**Q.** And the inhibition [18]?
**A.** Its inhibition is 7.8%.

**Q.** And the AUC(0-inf) [19]?
**A.** Its AUC(0-inf) is 160 µg·h/mL.

**Q.** And the Cmax [20]?
**A.** The Cmax was 168000 ng/mL.

**Q.** What about the half-life [21] of the same compound?
**A.** Its half-life is 3.62 h.

**Q.** What about the pIC50 [22] of the same compound?
**A.** Its pIC50 is 6.10.

**Q.** And the bioavailability [23]?
**A.** Its bioavailability is 84.8%.

**Q.** What about the Activity [24] of the same compound?
**A.** The Activity was under 10%.

**Q.** What about the half-life [25] of the same compound?
**A.** The half-life was 1.42 h.

**Q.** And the AUC(0-inf) [26]?
**A.** The AUC(0-inf) was 1870 µg·h/mL.

**Q.** What about the Activity [27] of the same compound?
**A.** Its Activity is “Non-Toxic”.

**Q.** And the Activity [28]?
**A.** Its Activity is 38.9%.

**Q.** What about the Activity [29] of the same compound?
**A.** Its Activity is 80%.

**Q.** And the Cmax [30]?
**A.** Its Cmax is 58400 ng/mL.

**Q.** And the AUC(0-inf) [31]?
**A.** Its AUC(0-inf) is 18.9 µg·h/mL.

**Q.** What about the Cmax [32] of the same compound?
**A.** Its Cmax is 5070 ng/mL.

**Q.** And the MRT [33]?
**A.** The MRT was 1.19 h.

**Q.** What about the bioavailability [34] of the same compound?
**A.** Its bioavailability is 90.4%.
